Here are results for twelve compounds from ChEMBL document CHEMBL4229460, “Design and biological evaluation of novel hybrids of 1, 5-diarylpyrazole and Chrysin for selective COX-2 inhibition” (Bioorg Med Chem, 2018).

Assay [1] relates to HeLa. The assay is described as follows: Disruption of mitochondrial membrane potential in human HeLa cells assessed as collapse of the mitochondrial membrane potential at 10 uM after 12 hrs by JC1 staining based flow cytometry (reference value: 0.768%). The format is functional. (Flow cytometry measures light scatter and fluorescence of single cells or particles in a stream.)

Assay [2] deals with HeLa. Briefly: Disruption of mitochondrial membrane potential in human HeLa cells assessed as intact mitochondrial membrane at 10 uM after 12 hrs by JC1 staining based flow cytometry (reference value: 99.2%). The format is functional.
Assay [3] concerns the target Prostaglandin G/H synthase 1 (Homo sapiens, UniProt P23219). The assay is described as follows: Inhibition of COX1 (unknown origin) using arachidonic acid as substrate pretreated for 10 mins followed by substrate addition and measured after 2 mins by ELISA. The format is ADME. A general note: In an ELISA, binding on a coated surface is turned into a signal by an enzyme label.

For assay [4], the target named is T1, Prostaglandin G/H synthase 2 (Homo sapiens, UniProt P35354).
T1 sequence (P35354 whole entry): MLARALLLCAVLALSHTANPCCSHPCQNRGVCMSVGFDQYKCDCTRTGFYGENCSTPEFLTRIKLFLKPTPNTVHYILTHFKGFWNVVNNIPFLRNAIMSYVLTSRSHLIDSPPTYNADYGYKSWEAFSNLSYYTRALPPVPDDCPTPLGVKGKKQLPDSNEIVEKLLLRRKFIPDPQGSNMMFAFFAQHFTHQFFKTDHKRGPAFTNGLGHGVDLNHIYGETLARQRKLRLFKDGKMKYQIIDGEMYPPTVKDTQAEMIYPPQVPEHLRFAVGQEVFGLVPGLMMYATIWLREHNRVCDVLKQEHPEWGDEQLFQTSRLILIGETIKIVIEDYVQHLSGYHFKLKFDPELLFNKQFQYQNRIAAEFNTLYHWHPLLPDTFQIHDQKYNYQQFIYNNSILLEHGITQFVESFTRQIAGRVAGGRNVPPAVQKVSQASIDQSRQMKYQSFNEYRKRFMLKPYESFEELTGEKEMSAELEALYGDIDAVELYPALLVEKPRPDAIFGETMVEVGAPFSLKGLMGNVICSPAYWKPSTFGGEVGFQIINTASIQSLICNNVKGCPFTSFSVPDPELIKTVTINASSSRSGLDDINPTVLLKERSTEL
Briefly: Inhibition of COX2 (unknown origin) using arachidonic acid as substrate pretreated for 10 mins followed by substrate addition and measured after 2 mins by ELISA.

The species named for the next assay is Homo sapiens. The assay is described as follows: Selectivity index, ratio of IC50 for COX1 (unknown origin) to ratio of IC50 for COX2 (unknown origin). In a few lines:
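Enzyme ELISA kit: COX-1 or COX-2 preincubated with compound at 0, 1, 10 or 100 μM for 10 min at 37 °C in 0.1 M Tris-HCl pH 8.0, 5 mM EDTA, 2 mM phenol, 1 μM heme. Started with 100 μM arachidonic acid for 2 min at 37 °C, stopped with 1 M HCl. PGH₂ reduced by stannous chloride; PGF2α read by enzyme immunoassay at 450 nm. Index taken as the ratio of the COX IC50 values.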

The next assay deals with MCF7. Briefly: Antiproliferative activity against human MCF7 cells after 48 hrs by MTT assay. The conditions noted are these: MCF7, 48 h. The format is functional, cell-based.
In a further assay the test system is B16-F10. The assay is described as follows: Antiproliferative activity against mouse B16F10 cells after 48 hrs by MTT assay. The format is functional, cell-based. The conditions noted are these: B16-F10, 48 h. In a few lines:
(§1)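 Cells kept in DMEM with 10% FBS, penicillin/streptomycin, 37 °C, 5% CO₂. Seeded at 5 × 10⁴ cells/well and allowed to adhere 12 h. Exposed to 0, 0.1, 1, 10 and 100 μM (final) for 48 h. Viability read by MTT reduction at OD 570 nm with 630 nm reference. IC50 reported as mean ± SD of three independent experiments.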
For orientation: Tetrazolium assays rely on reduction of a dye to a coloured formazan, in cell work by metabolically active cells.

Another assay relates to A549. Briefly: Antiproliferative activity against human A549 cells after 48 hrs by MTT assay. The format is functional, cell-based. The conditions noted are these: A549, 48 h. In a few lines: as §1
In assay [5] the test system is HeLa. Briefly: Antiproliferative activity against human HeLa cells after 48 hrs by MTT assay. The format is functional, cell-based.
Another assay has as its system HEK-293T. Briefly: Cytotoxicity against human 293T cells after 48 hrs by MTT assay. The format is cell-based.

Prostaglandin G/H synthase 1, sequence (P23219 whole entry): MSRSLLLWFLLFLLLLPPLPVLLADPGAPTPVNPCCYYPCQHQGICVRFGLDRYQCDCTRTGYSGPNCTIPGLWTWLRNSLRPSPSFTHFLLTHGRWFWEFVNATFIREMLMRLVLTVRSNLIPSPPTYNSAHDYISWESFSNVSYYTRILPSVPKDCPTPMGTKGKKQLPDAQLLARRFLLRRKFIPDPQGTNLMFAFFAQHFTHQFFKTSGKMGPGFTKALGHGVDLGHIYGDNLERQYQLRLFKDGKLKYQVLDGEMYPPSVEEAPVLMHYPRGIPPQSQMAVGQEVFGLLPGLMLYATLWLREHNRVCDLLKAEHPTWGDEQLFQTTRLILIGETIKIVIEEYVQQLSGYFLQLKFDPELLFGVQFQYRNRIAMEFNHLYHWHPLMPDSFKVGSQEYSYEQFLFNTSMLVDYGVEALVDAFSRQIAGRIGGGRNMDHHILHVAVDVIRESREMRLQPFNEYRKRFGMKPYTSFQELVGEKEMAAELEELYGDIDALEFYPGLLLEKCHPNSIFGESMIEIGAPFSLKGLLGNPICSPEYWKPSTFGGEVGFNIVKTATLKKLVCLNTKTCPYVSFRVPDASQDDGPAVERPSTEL

With `N#CC(C#N)=NNc1cccc(Cl)c1` [CARBONYL CYANIDE M-CHLOROPHENYLHYDRAZONE], the figures for the Activity in the assay on HeLa [1] and in the assay with HeLa [2] were 40.5% and 59.5%, respectively.

On to `O=C(COc1cc(O)c2c(=O)cc(-c3ccccc3)oc2c1)OCc1cc(-c2ccc(Cl)c(Cl)c2)n(-c2ccccc2)n1`, for which the IC50 (commonly the point on the concentration scale where inhibition reaches its midpoint) is > 50 µM in assay [3]; 6.83 µM in assay [4]; 3.29 µM with MCF7; 6.44 µM with B16-F10; 5.52 µM with A549; 6.28 µM in the assay with HeLa [5]. 233 µM corresponded to half-maximal inhibition in the assay with HEK-293T (IC50). Besides, in the assay filed under Homo sapiens, the Ratio IC50 is > 7.

Consider `COc1ccc(-c2cc(COC(=O)COc3cc(O)c4c(=O)cc(-c5ccccc5)oc4c3)nn2-c2ccccc2)cc1`, for which the IC50 in [3] was 41.3 µM; in [4], 0.54 µM; with MCF7, 7.1 µM; with B16-F10, 1.76 µM; in the assay with A549, 10.6 µM; with HeLa [5], 2.72 µM. In addition, the IC50 with HEK-293T came to 257 µM. Besides, the Ratio IC50 in the assay listed under Homo sapiens is 75.9.

In the case of `Cc1ccc(-c2cc(COC(=O)COc3cc(O)c4c(=O)cc(-c5ccccc5)oc4c3)nn2-c2ccc(C)cc2)cc1`, the IC50 came out at 41.2 µM in assay [3]; 0.42 µM in [4]; 3.23 µM in the assay on MCF7; 3.51 µM with B16-F10; 2.87 µM in the assay on A549; 2.87 µM in the assay with HeLa [5]. In the assay on HEK-293T, this compound came in with a concentration for half-maximal inhibition (IC50) of 197 µM. In addition, in the assay filed under Homo sapiens, the Ratio IC50 stood at 96.

`O=C(COc1cc(O)c2c(=O)cc(-c3ccccc3)oc2c1)OCc1cc(-c2ccc(C(F)(F)F)cc2)n(-c2ccccc2)n1`: the IC50 in assay [3] came out at 32.9 µM; in assay [4], 4.33 µM; with MCF7, 11 µM; in the assay with B16-F10 it was 9.85 µM; in the assay with A549, 8.02 µM; in the assay with HeLa [5], 6.61 µM. In addition, the IC50 in the assay on HEK-293T came out at 162 µM. Also, the Ratio IC50 in the assay filed under Homo sapiens came out at 7.61.

On to `O=C(COc1cc(O)c2c(=O)cc(-c3ccccc3)oc2c1)OCc1cc(-c2ccc(Cl)c(Cl)c2)n(-c2ccc(Cl)cc2)n1`, for which the IC50 in assay [3] is 33.1 µM; in assay [4], 8.58 µM; in the assay on MCF7, 12.1 µM; in the assay with B16-F10, 6.08 µM; with A549, 3.62 µM; in the assay with HeLa [5], 4.72 µM. In the assay on HEK-293T, this compound gave a 50% inhibitory concentration (IC50) of 268 µM. For the same compound, the Ratio IC50 in the assay filed under Homo sapiens is 3.86.

Take `Cc1ccc(-n2nc(COC(=O)COc3cc(O)c4c(=O)cc(-c5ccccc5)oc4c3)cc2-c2ccc([N+](=O)[O-])cc2)cc1`: the IC50 came to 44.8 µM in [3]; 1.39 µM in [4]; 15.8 µM in the assay with MCF7; 2.71 µM with B16-F10; 5.88 µM with A549; 18.4 µM with HeLa [5]. The compound further gave an IC50 in the assay with HEK-293T of 216 µM. Besides, the Ratio IC50 in the assay listed under Homo sapiens was determined as 32.1.

Turning to `COc1cccc(-c2cc(COC(=O)COc3cc(O)c4c(=O)cc(-c5ccccc5)oc4c3)nn2-c2ccccc2)c1`, the IC50 in assay [3] amounted to 25.5 µM; in assay [4], 1.21 µM; with MCF7 it was 5.12 µM; in the assay with B16-F10, 6.92 µM; in the assay with A549 it was 13.6 µM; in the assay with HeLa [5], 13.6 µM. Further, in the assay on HEK-293T, inhibition was half-maximal at 317 µM (IC50). Further, the Ratio IC50 in the assay filed under Homo sapiens was found to be 21.

In the case of `Cc1ccc(-c2cc(COC(=O)COc3cc(O)c4c(=O)cc(-c5ccccc5)oc4c3)nn2-c2ccccc2)cc1`, the IC50 in assay [3] amounted to 45 µM; in assay [4], 0.93 µM; in the assay with MCF7 it was 5.43 µM; in the assay with B16-F10, 2.59 µM; in the assay with A549, 4.49 µM; in the assay on HeLa [5], 4.78 µM. Further, in the assay with HEK-293T, the 50% inhibitory concentration (IC50) is 315 µM. For the same compound, the Ratio IC50 in the assay filed under Homo sapiens amounted to 48.4.

For the compound `Cc1ccc(-n2nc(COC(=O)COc3cc(O)c4c(=O)cc(-c5ccccc5)oc4c3)cc2-c2cccc(C)c2)cc1`, the half-maximal inhibitory concentration (IC50) in assay [3] was determined as 32.2 µM; in [4] it was 1.19 µM; with MCF7, 3.25 µM; with B16-F10 it was 4.33 µM; in the assay with A549, 11.6 µM; in the assay with HeLa [5], 1.31 µM. The compound further registered a concentration for half-maximal inhibition (IC50) in the assay on HEK-293T of 398 µM. The Ratio IC50 in the assay listed under Homo sapiens came out at 27.

Consider `O=C(COc1cc(O)c2c(=O)cc(-c3ccccc3)oc2c1)OCc1cc(-c2ccc([N+](=O)[O-])cc2)n(-c2ccccc2)n1`, for which the IC50 in [3] was found to be 42 µM; in assay [4], 1.66 µM; with MCF7, 22.2 µM; in the assay on B16-F10, 15.6 µM; with A549, 17 µM; with HeLa [5], 2.04 µM. This compound also came in with an IC50 with HEK-293T of 192 µM. Besides, in the assay filed under Homo sapiens, the Ratio IC50 stood at 25.3.

Regarding `O=C(COc1cc(O)c2c(=O)cc(-c3ccccc3)oc2c1)OCc1cc(-c2cccc(F)c2)n(-c2ccccc2)n1`, the IC50 in [3] worked out at 43.2 µM; in assay [4], 3.53 µM; with MCF7 it was 9.02 µM; in the assay with B16-F10 it was 10.8 µM; with A549, 40.2 µM; in the assay on HeLa [5], 2.81 µM. Besides, in the assay on HEK-293T, the half-maximal inhibitory concentration (IC50) turned out to be 197 µM. The Ratio IC50 in the assay listed under Homo sapiens worked out at 12.2.
